pIC50: −log10 of the molar value.
Tests used:
[1] = target: T1, Prostaglandin G/H synthase 2 (Rattus norvegicus, UniProt P35355); assay: Inhibition of COX2 in rat abdominal macrophages assessed as PGE2 production pretreated for 30 mins followed by addition of 10 uM arachidonic acid as substrate for 20 mins by EIA
T1 sequence (P35355 whole entry): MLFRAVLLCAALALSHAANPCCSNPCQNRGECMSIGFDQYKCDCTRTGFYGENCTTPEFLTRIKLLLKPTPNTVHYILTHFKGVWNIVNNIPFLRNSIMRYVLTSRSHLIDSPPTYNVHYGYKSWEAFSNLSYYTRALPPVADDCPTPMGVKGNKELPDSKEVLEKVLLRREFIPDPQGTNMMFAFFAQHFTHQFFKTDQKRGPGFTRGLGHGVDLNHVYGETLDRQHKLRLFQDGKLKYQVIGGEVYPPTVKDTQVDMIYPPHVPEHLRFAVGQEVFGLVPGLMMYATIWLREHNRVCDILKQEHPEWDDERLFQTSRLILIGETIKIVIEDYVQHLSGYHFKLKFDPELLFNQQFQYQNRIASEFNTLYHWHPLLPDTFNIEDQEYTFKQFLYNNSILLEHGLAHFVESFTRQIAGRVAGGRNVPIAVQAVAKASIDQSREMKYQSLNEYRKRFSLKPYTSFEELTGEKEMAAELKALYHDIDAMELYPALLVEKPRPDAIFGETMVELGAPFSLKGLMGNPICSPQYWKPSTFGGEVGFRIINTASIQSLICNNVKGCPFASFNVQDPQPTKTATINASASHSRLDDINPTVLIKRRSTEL

[2] = target: T2, Polyunsaturated fatty acid 5-lipoxygenase (Rattus norvegicus, UniProt P12527); assay: Inhibition of 5-LOX in Sprague-Dawley rat leukocytes assessed as A23187 stimulated LTB4 production pretreated for 30 mins followed by addition of A23187 for 30 mins by EIA; assay type: cell-based
T2 sequence (P12527 whole entry): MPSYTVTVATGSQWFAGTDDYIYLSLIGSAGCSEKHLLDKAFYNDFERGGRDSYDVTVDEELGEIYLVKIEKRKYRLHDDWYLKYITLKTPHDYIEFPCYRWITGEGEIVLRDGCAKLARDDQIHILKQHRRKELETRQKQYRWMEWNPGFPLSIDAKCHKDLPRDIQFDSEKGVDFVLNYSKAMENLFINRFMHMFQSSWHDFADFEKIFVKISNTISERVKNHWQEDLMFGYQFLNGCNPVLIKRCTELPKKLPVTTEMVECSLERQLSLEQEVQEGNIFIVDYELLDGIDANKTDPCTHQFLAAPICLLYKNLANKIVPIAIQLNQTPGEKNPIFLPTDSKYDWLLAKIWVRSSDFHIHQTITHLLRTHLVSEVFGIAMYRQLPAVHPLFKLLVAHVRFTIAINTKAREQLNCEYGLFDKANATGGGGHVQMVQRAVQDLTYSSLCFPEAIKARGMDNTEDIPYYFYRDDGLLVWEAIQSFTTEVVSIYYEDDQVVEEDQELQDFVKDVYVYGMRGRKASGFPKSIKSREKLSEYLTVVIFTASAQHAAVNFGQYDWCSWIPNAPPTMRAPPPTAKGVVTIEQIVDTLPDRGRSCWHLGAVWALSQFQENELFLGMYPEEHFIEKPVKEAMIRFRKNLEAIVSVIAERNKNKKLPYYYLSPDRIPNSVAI
Procedure, shortened: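 Rat peritoneal leukocytes collected from Sprague-Dawley rats primed i.p. with 0.2% glycogen (20 mL/kg). Cells in Hanks solution plated at 1.0×10^6/well and held 10 min at 37 °C. Pretreated 30 min with L-cysteine (10 mM), indomethacin (1 mg/L) and compound or DMSO. A23187 added for 30 min. LTB4 in the clarified supernatant measured by EIA; % inhibition from OD; IC50 by Bliss method.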

[3] = tested on: A549; assay: Antiproliferative activity against human A549 cells after 72 hrs by MTT assay; assay type: functional, cell-based; conditions: A549, 72 h
Procedure, shortened: (§1)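 Cells seeded at 5×10^4/well, grown 24 h at 37 °C in 5% CO₂, then exposed to compounds dissolved in DMSO at a range of concentrations for 72 h. MTT (5 mg/mL in PBS) added for 4 h, then OD read at 570 nm. IC50 taken from dose-response curves, mean ± S.D. of three independent experiments.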

[4] = Antiproliferative activity against human Caco2 cells after 72 hrs by MTT assay; assay type: functional, cell-based; conditions: Caco-2, 72 h; procedure, shortened: as §1
[5] = Antiproliferative activity against human PC3 cells after 72 hrs by MTT assay; assay type: functional, cell-based; conditions: PC-3, 72 h; procedure, shortened: as §1
[6] = Antiproliferative activity against mouse B16F10 cells after 72 hrs by MTT assay; assay type: functional, cell-based; conditions: B16-F10, 72 h; procedure, shortened: as §1

SMILES	pIC50 [1]	pIC50 [2]	pIC50 [3]	pIC50 [4]	pIC50 [5]	pIC50 [6]
NS(=O)(=O)c1ccc(-c2nc(SCCOC(=O)/C=C/c3ccc(O)c(O)c3)nn2-c2ccccc2)cc1	6.21	6.10	4.85	4.82	4.82	4.82
CC(=O)Oc1ccc(/C=C/C(=O)NCCCSc2nc(-c3ccc(S(N)(=O)=O)cc3)n(-c3ccccc3)n2)cc1OC(C)=O	6.20	6.01	4.49	4.51	4.45	4.54
COc1cc(/C=C/C(=O)OCCSc2nc(-c3ccc(S(C)(=O)=O)cc3)n(-c3ccccc3)n2)ccc1O	6.24	6.08	–	–	–	–
CC(=O)Oc1ccc(/C=C/C(=O)OCCCSc2nc(-c3ccc(S(N)(=O)=O)cc3)n(-c3ccccc3)n2)cc1OC(C)=O	6.04	5.97	–	–	–	–
CC(=O)Oc1ccc(/C=C/C(=O)OCCCSc2nc(-c3ccc(S(N)(=O)=O)cc3)n(-c3ccc(F)cc3)n2)cc1OC(C)=O	6.44	5.99	5.00	4.94	4.98	4.96
O=C(/C=C/c1ccc(O)c(O)c1)OCCc1ccccc1 [CAFFEIC ACID PHENETHYL ESTER]	–	–	5.01	4.95	4.99	4.97
CC(=O)Oc1ccc(/C=C/C(=O)NCCSc2nc(-c3ccc(S(C)(=O)=O)cc3)n(-c3ccc(F)cc3)n2)cc1OC(C)=O	6.80	6.02	4.77	4.82	4.74	4.84
CC(=O)Oc1ccc(/C=C/C(=O)OCCSc2nc(-c3ccc(S(N)(=O)=O)cc3)n(-c3ccccc3)n2)cc1OC(C)=O	6.07	5.95	–	–	–	–
CC(=O)Oc1ccc(/C=C/C(=O)NCCCSc2nc(-c3ccc(S(C)(=O)=O)cc3)n(-c3ccc(F)cc3)n2)cc1OC(C)=O	6.77	6.01	4.66	4.68	4.76	4.82
NS(=O)(=O)c1ccc(-c2nc(SCCOC(=O)/C=C/c3ccccc3)nn2-c2ccc(Br)cc2)cc1	6.17	5.89	4.70	4.68	4.70	4.67
NS(=O)(=O)c1ccc(-c2nc(SCCCOC(=O)/C=C/c3ccc(O)c(O)c3)nn2-c2ccccc2)cc1	6.19	6.11	–	–	–	–
O=C(O)/C=C/c1ccc(O)c(O)c1 [CAFFEIC ACID]	–	–	< 4.00	< 4.00	< 4.00	< 4.00
CS(=O)(=O)c1ccc(-c2nc(SCCOC(=O)/C=C/c3ccc(O)c(O)c3)nn2-c2ccccc2)cc1	6.17	6.07	4.86	4.83	4.84	4.82

Further lines, with some results ahead:

pIC50 [1]	pIC50 [2]	pIC50 [3]	SMILES	pIC50 [4]	pIC50 [5]	pIC50 [6]
6.54	6.03	4.96	COc1cc(/C=C/C(=O)OCCSc2nc(-c3ccc(S(C)(=O)=O)cc3)n(-c3ccc(Br)cc3)n2)ccc1OC(C)=O	4.92	4.88	4.91
6.04	5.92	–	CC(=O)Oc1ccc(/C=C/C(=O)OCCSc2nc(-c3ccc(S(C)(=O)=O)cc3)n(-c3ccccc3)n2)cc1OC(C)=O	–	–	–
6.72	5.97	4.99	CC(=O)Oc1ccc(/C=C/C(=O)OCCSc2nc(-c3ccc(S(C)(=O)=O)cc3)n(-c3ccc(C(F)(F)F)cc3)n2)cc1OC(C)=O	4.95	4.84	4.94
6.51	5.98	–	CC(=O)Oc1ccc(/C=C/C(=O)OCCSc2nc(-c3ccc(S(N)(=O)=O)cc3)n(-c3ccc(Br)cc3)n2)cc1OC(C)=O	–	–	–
6.62	6.04	5.02	COc1cc(/C=C/C(=O)OCCSc2nc(-c3ccc(S(C)(=O)=O)cc3)n(-c3ccc(F)cc3)n2)ccc1OC(C)=O	4.97	4.89	4.95
6.74	6.00	4.73	CC(=O)Oc1ccc(/C=C/C(=O)NCCSc2nc(-c3ccc(S(N)(=O)=O)cc3)n(-c3ccc(Br)cc3)n2)cc1OC(C)=O	4.78	4.77	4.82
6.21	6.02	–	COc1cc(/C=C/C(=O)OCCSc2nc(-c3ccc(S(C)(=O)=O)cc3)n(-c3ccccc3)n2)ccc1OC(C)=O	–	–	–
6.64	6.04	5.02	COc1cc(/C=C/C(=O)OCCSc2nc(-c3ccc(S(C)(=O)=O)cc3)n(-c3ccc(C(F)(F)F)cc3)n2)ccc1OC(C)=O	4.97	5.01	4.98
6.54	6.00	4.89	CC(=O)Oc1ccc(/C=C/C(=O)OCCCSc2nc(-c3ccc(S(C)(=O)=O)cc3)n(-c3ccc(Br)cc3)n2)cc1OC(C)=O	4.93	4.83	4.89
6.43	6.10	4.95	CS(=O)(=O)c1ccc(-c2nc(SCCCOC(=O)/C=C/c3ccc(O)c(O)c3)nn2-c2ccc(Br)cc2)cc1	4.91	4.91	4.88
6.62	6.00	4.63	CC(=O)Oc1ccc(/C=C/C(=O)NCCCSc2nc(-c3ccc(S(C)(=O)=O)cc3)n(-c3ccc(Br)cc3)n2)cc1OC(C)=O	4.58	4.62	4.79
6.41	5.97	4.92	CC(=O)Oc1ccc(/C=C/C(=O)OCCSc2nc(-c3ccc(S(N)(=O)=O)cc3)n(-c3ccc(F)cc3)n2)cc1OC(C)=O	4.96	5.01	4.96
6.06	6.01	4.82	COc1cc(/C=C/C(=O)OCCSc2nc(-c3ccc(S(C)(=O)=O)cc3)n(-c3ccc(C)cc3)n2)ccc1OC(C)=O	4.85	4.81	4.81
6.74	5.98	4.93	CC(=O)Oc1ccc(/C=C/C(=O)OCCSc2nc(-c3ccc(S(C)(=O)=O)cc3)n(-c3ccc(F)cc3)n2)cc1OC(C)=O	4.89	4.81	4.85

Source: ChEMBL document CHEMBL3745688, “Discovery of novel hybrids of diaryl-1,2,4-triazoles and caffeic acid as dual inhibitors of cyclooxygenase-2 and 5-lipoxygenase for cancer therapy” (Eur J Med Chem, 2016)
